Reference: ChEMBL document CHEMBL4028872, “Structure-Activity Relationship, Pharmacological Characterization, and Molecular Modeling of Noncompetitive Inhibitors of the Betaine/γ-Aminobutyric Acid Transporter 1 (BGT1)” (J Med Chem, 2017)
≈ marks a conversion by molar mass, not a printed value. Calls of active or inactive are those of the source. No cut-off for these calls is given here.

Experiments:
[1] = target: 5-hydroxytryptamine receptor 2B (Homo sapiens) (UniProt P41595); test: Displacement of [3H]LSD from human 5-HT2B receptor expressed in HEK cell membranes at 10 uM after 90 mins by scintillation counting method
5-hydroxytryptamine receptor 2B (Homo sapiens), sequence (P41595 whole entry): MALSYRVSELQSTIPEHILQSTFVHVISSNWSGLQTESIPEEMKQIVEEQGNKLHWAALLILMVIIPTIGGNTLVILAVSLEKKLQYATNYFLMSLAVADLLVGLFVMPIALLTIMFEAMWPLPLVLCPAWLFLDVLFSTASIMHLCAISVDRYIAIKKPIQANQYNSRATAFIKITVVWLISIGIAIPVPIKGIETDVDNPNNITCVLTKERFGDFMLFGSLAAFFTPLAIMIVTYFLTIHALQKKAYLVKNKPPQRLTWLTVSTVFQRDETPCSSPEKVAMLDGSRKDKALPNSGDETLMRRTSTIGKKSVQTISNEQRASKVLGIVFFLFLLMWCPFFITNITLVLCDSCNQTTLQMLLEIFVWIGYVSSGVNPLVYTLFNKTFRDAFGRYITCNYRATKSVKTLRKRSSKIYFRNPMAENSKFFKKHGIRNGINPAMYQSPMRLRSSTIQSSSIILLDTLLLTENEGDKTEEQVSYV

[2] = Solubility of compound in pH 7.4 phosphate buffer after 24 hrs by HPLC-UV method; format: physicochemical
[3] = target: T1, Sodium- and chloride-dependent GABA transporter 3 (Homo sapiens, UniProt P48066); test: Inhibition of human GAT3 expresses in tsA201 cells assessed as reduction in [3H]GABA uptake after 3 mins by scintillation counting method; format: cell-based
T1 sequence (P48066 whole entry): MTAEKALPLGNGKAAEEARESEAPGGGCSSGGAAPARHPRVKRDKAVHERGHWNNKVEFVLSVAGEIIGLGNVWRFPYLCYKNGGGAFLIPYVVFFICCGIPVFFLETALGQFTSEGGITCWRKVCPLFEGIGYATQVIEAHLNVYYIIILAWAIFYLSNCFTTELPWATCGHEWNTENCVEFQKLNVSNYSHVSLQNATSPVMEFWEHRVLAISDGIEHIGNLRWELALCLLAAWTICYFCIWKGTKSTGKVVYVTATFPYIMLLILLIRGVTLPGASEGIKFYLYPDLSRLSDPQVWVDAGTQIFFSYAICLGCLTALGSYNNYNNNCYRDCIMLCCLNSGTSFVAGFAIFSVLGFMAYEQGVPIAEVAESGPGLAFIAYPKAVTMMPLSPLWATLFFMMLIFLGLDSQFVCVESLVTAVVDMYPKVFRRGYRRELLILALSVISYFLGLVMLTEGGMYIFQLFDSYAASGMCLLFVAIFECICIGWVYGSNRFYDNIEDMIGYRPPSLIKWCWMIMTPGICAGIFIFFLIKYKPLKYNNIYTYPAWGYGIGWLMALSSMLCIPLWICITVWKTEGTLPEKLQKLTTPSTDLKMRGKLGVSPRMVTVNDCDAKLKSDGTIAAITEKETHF
In short: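 Wild-type human GAT transiently expressed in tsA201 cells via pcDNA5/FRT and PolyFect. Uptake of 30 nM [3H]GABA was run for 3 min at 37 °C in HBSS/20 mM HEPES with 1 mM CaCl2 and 1 mM MgCl2, pH 7.4, across a range of test concentrations. Ice-cold washes were followed by scintillation counting. IC50 was obtained by sigmoidal variable-slope fitting, reported as mean pIC50 ± S.E.M.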

[4] = target: Sodium- and chloride-dependent betaine transporter (Homo sapiens, UniProt P48065); test: Inhibition of human BGT1/human GAT3 chimera B expresses in tsA201 cells assessed as reduction in [3H]GABA uptake after 3 mins by scintillation counting method; format: cell-based
In short: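 BGT1/GAT3 chimeric constructs transiently expressed in tsA201 cells. After about 24 h, cells were washed in HEPES-buffered HBSS (1 mM CaCl2, 1 mM MgCl2, pH 7.4). IC50 came from variable-slope sigmoidal regression. Triplicates, at least two independent experiments.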

[5] = target: Sodium- and chloride-dependent betaine transporter (Homo sapiens, UniProt P48065, Y453S/Y454A); test: Inhibition of human BGT1 Y453S/Y454A double mutant expressed in tsA201 cells assessed as reduction in [3H]GABA uptake after 3 mins by scintillation counting method; format: cell-based
Sodium- and chloride-dependent betaine transporter (Homo sapiens, UniProt P48065, Y453S/Y454A), sequence (P48065 whole entry Y453S/Y454A): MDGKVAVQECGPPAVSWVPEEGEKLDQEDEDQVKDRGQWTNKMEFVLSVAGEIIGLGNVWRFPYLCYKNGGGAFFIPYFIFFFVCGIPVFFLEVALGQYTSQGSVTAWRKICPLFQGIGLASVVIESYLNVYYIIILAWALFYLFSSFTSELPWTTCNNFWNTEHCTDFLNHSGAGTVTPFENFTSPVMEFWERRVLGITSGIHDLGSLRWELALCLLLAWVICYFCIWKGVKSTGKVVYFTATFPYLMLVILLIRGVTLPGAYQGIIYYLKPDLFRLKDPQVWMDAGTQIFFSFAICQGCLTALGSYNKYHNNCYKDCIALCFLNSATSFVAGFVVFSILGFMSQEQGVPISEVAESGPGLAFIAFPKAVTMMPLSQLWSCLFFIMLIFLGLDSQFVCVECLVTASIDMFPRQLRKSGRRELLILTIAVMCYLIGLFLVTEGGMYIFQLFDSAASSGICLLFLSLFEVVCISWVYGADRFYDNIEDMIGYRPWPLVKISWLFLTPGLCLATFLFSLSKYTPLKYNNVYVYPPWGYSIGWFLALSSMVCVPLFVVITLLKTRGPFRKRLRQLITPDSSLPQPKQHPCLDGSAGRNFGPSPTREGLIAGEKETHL
In short: (§1)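 tsA201 cells transiently transfected with wild-type or mutant human BGT1 (PolyFect) were plated about 24 h before assay. Three ice-cold washes followed, then scintillation counting.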

[6] = target: Sodium- and chloride-dependent GABA transporter 1 (Homo sapiens, UniProt P30531); format: cell-based
Sodium- and chloride-dependent GABA transporter 1, sequence (P30531 whole entry): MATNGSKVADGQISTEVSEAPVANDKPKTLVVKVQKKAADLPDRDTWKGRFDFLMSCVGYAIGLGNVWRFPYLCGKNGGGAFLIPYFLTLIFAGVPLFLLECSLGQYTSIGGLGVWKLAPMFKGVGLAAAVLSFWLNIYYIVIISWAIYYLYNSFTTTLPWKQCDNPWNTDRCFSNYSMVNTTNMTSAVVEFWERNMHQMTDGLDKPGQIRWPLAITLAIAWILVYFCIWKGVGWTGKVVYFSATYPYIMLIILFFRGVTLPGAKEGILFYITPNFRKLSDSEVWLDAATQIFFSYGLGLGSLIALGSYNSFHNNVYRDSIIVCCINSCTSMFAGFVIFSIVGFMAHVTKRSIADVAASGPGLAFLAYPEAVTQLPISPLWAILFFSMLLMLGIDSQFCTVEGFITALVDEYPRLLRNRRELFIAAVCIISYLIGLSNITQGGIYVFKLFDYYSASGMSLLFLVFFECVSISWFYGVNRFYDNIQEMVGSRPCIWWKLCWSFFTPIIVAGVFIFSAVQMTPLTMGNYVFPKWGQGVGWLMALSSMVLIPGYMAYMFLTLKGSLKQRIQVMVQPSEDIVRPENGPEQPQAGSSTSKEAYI

[7] = target: Sodium- and chloride-dependent GABA transporter 3 (Homo sapiens, UniProt P48066, L314Q); test: Inhibition of human GAT3 L314Q mutant expresses in tsA201 cells assessed as reduction in [3H]GABA uptake after 3 mins by scintillation counting method; format: cell-based
Sodium- and chloride-dependent GABA transporter 3 (Homo sapiens, UniProt P48066, L314Q), sequence (P48066 whole entry L314Q): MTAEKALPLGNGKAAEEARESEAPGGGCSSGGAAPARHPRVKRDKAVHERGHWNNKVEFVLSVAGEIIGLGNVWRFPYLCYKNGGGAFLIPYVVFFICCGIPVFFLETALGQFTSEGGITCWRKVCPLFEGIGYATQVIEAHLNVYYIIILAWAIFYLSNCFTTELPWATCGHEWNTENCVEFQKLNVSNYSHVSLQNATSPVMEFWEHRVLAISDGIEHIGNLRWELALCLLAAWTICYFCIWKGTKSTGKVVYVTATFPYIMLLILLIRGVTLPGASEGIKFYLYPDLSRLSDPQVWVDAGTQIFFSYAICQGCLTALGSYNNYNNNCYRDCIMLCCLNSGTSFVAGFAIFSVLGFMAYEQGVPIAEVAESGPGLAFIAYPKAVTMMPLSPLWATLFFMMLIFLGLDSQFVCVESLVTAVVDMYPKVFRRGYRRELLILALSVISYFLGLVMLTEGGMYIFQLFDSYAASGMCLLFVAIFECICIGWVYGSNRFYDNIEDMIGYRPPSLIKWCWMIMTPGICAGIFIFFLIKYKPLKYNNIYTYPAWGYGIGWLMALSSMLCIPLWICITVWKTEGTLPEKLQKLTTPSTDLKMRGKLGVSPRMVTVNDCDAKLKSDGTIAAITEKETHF
In short: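 Site-directed mutant transporters transiently transfected (PolyFect) into tsA201 cells, plated and used about 24 h later. Cells were washed with HBSS containing 20 mM HEPES, 1 mM CaCl2 and 1 mM MgCl2, pH 7.4. Uptake of 30 nM [3H]GABA was run with varied inhibitor concentrations for 3 min at 37 °C, then three ice-cold washes and scintillation counting. IC50 was taken from variable-slope sigmoidal fits. Triplicates, at least three independent experiments.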

[8] = target: D(1A) dopamine receptor (Homo sapiens) (UniProt P21728); test: Displacement of [3H]SCH23390 from human Dopamine receptor D1 receptor expressed in HEKT cell membranes at 10 uM after 90 mins by scintillation counting method
D(1A) dopamine receptor (Homo sapiens), sequence (P21728 whole entry): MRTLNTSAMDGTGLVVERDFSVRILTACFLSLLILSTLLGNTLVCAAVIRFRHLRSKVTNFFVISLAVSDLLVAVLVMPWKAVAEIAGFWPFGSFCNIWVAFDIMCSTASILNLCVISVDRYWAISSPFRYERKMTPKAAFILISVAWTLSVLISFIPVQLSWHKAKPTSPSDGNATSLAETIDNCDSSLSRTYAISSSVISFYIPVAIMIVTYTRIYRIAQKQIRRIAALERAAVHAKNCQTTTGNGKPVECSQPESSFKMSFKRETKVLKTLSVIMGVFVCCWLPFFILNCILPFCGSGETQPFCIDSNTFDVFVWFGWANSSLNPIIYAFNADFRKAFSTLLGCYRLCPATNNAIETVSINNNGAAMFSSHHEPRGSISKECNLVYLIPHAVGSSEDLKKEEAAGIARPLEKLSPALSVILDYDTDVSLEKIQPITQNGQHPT

[9] = target: Sodium- and chloride-dependent betaine transporter (Homo sapiens, UniProt P48065, I386F); test: Inhibition of human BGT1 I386F mutant expressed in tsA201 cells assessed as reduction in [3H]GABA uptake after 3 mins by scintillation counting method; format: cell-based; in short: as §1
Sodium- and chloride-dependent betaine transporter (Homo sapiens, UniProt P48065, I386F), sequence (P48065 whole entry I386F): as the sequence (P48065 whole entry Y453S/Y454A) above, with I386F, S453Y, A454Y counted along it

[10] = target: T2, Sodium- and chloride-dependent betaine transporter (Homo sapiens, UniProt P48065); test: Inhibition of human BGT1 expresses in tsA201 cells assessed as reduction in [3H]GABA uptake after 3 mins by scintillation counting method; format: cell-based; in short: as §1
T2 sequence (P48065 whole entry): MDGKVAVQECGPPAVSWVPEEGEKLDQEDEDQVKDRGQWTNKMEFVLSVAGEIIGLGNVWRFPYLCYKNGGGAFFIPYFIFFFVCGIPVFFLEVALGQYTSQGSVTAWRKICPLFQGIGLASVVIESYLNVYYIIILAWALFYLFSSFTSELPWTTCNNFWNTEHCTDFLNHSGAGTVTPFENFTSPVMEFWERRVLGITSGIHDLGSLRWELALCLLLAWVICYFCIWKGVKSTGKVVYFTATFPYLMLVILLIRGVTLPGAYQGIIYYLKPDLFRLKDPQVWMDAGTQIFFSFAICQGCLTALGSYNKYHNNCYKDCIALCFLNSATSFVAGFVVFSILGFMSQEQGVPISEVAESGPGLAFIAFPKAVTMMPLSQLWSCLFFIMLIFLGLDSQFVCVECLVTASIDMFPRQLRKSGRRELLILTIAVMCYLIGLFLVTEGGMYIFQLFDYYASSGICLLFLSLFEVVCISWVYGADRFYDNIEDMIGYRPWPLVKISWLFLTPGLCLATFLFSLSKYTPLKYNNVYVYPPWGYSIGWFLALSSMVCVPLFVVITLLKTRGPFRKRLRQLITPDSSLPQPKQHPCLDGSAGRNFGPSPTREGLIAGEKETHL

[11] = target: Sodium- and chloride-dependent betaine transporter (Homo sapiens, UniProt P48065, Y453S); test: Inhibition of human BGT1 Y453S mutant expressed in tsA201 cells assessed as reduction in [3H]GABA uptake after 3 mins by scintillation counting method; format: cell-based; in short: as §1
Sodium- and chloride-dependent betaine transporter (Homo sapiens, UniProt P48065, Y453S), sequence (P48065 whole entry Y453S): as the sequence (P48065 whole entry Y453S/Y454A) above, with A454Y counted along it

| IC50 [3] [µM] | IC50 [6] [µM] | Compound | inhibition [1] | solubility at 24 h [2] [µg/mL] | IC50 [4] [µM] | IC50 ([5]; read-out: IC50) [µM] | IC50 [7] [µM] | inhibition [8] | IC50 ([9]; read-out: IC50) [µM] | IC50 ([10]; read-out: IC50) [µM] | IC50 [11] [µM] | IC50 ([3]; read-out: IC50) [µM] | IC50 ([5]; read-out: pIC50 (converted)) [µM] | IC50 ([6]; read-out: IC50) [µM] | IC50 ([9]; read-out: pIC50 (converted)) [µM] | IC50 ([10]; read-out: pIC50 (converted)) [µM] |
| --- | --- | --- | --- | --- | --- | --- | --- | --- | --- | --- | --- | --- | --- | --- | --- | --- |
| > 100 | > 100 | O=C(NC1CCN(Cc2ccccc2)CC1)c1ccc(Cl)cc1Cl | Active | 40 (≈ 110 µM) | > 1000 | 6 | 460 | Active | 8 | 18 | 19 |  |  |  |  |  |
|  |  | O=C(NC1CCN(Cc2ccccc2)CC1)c1ccc(Cl)nc1Cl | Active | 610 (≈ 1670 µM) | > 1000 | 15 | 405 | inactive | 47 | 44 | 25 | > 1000 | 12.9 | > 1000 | 43.7 | 40.7 |
